An excerpt weighted towards active compounds, which were near 2.6% of everything screened.
V1aR counter: counter-screen for oxytocin receptor agonists: human V1a receptor agonists; CHO-V1R cells, Fluo-8 calcium fluorescence, agonist mode; 0% DMSO, 100% 3 nM vasopressin; P37288; actives 0.25% (n = 320,000); activation, % at 3 µM;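 active = activation above the mean activation of all tested compounds plus 3 SD, per screening run, cut at about 20% in these data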;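 also: signal is peak over basal fluorescence ratio across a 100 second FLIPR read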
CHO parental Ca: counter-screen for OX1R antagonists: effect in parental CHO cells; actives 0.63% (n = 330,000); AID 463079; parental CHO-K1, ATP-induced calcium, Fluo-8 fluorescence; inhibition, % at 5.6 µM;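 active = inhibition above that plate's mean sample inhibition plus 3 SD, cut at about 26% in these data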;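 also: 0% = ATP-challenged DMSO wells and 100% = DMSO wells without ATP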
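Test system: untransfected parental CHO cell line; also added: ATP stimulus; dosing: 5.6 µM, single dose; signal: calcium-sensitive Fluo-8 fluorescence; measure: percent inhibition of ATP-evoked calcium rise, normalized to controls; benchmarks: low control ATP plus DMSO, high control DMSO only; replication: one well per compound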
OXTR potentiate: human OXTR potentiation; activation, % at 3 µM; AID 2445; actives 0.061% (n = 320,000); P30559; CHO-OTR cells, Fluo-8 calcium fluorescence, potentiator mode; 0% = oxytocin EC15, 100% = EC100;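 active = activation above that plate's cutoff, the mean activation of tested compounds plus 3 SD, cut at about 6.6% in these data, passing the limit was not always enough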;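 also: 100% uses oxytocin at 75 nM as the full agonist control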
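Dosing: Single dose, 3.0 µM nominal final compound concentration | Material: Human OTR in CHO cells | Technique: Kinetic Fluo-8 calcium fluorescence | Benchmarks: EC15 oxytocin alone as 0%, 75 nM oxytocin as 100% | Probe or stimulus: Oxytocin at about EC15, sub-maximal agonist stimulus | Incubation: Compound 6 min at room temperature before oxytocin, 100 s read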
OX1R antag-1: blocks the human orexin 1 receptor; CHO/OX1R cells, Fluo-8 calcium fluorescence, orexin A; O43613; actives 0.43% (n = 330,000); inhibition, % at 5 µM; AID 434989;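 active = inhibition above its plate's threshold, mean inhibition of all tested compounds on the plate plus 3 SD, cut at about 37% in these data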;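 also: 0% = orexin A challenge wells and 100% = SB-334867-A antagonist wells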
Target sequence (O43613 whole entry, looked up): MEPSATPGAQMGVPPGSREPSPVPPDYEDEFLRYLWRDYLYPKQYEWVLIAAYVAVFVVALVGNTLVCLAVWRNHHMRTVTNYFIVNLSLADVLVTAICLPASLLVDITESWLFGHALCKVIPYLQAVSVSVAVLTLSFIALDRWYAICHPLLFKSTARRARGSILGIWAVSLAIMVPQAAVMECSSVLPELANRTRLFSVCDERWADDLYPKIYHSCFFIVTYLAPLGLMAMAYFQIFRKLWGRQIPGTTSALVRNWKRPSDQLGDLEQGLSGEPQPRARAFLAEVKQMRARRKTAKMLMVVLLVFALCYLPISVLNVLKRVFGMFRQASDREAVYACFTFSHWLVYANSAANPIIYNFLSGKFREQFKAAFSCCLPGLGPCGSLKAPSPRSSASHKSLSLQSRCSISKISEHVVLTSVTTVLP
OXTR agonist: human OXTR agonism. P30559. CHO-OTR cells, Fluo-8 calcium fluorescence; normalized: DMSO 0%, oxytocin 100%. activation, % at 3 µM. actives 0.32% (n = 320,000). AID 2435;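 active = activation above the mean of all tested compounds plus 3 SD, cutoff set per screening run, cut at about 20% in these data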;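 also: peak over basal fluorescence ratio from a 100 s FLIPR kinetic read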
OX1R antag-2: antagonists of human orexin 1 receptor (OX1R); O43613; OX1R-expressing cells, FRET antagonist read-out; inhibition, % at 6.6 µM; actives 1.8% (n = 330,000); AID 485270; in the data active = inhibition mostly above about 38%, no sharp cut-off; inactive = mostly below about 40%;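 also: 0% = agonist challenge alone and 100% = reference antagonist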
An asterisk follows results filed as active; / = not tested or not shown.

SMILES | V1aR counter | CHO parental Ca | OXTR potentiate | OX1R antag-1 | OXTR agonist | OX1R antag-2
Cc1ccc(S(=O)(=O)N2CCC(=O)N(CCOCc3ccc(C(F)(F)F)cc3)CC2)cc1 | 16 | 49* | -12 | -20 | 9 | 45
Cc1ccc(C)c(S(=O)(=O)Nc2ccccc2C(=O)Nc2cc(C)on2)c1 | 7 | -12 | -14 | -3 | 10 | 36*
Fc1ccc(CNC(=S)Nc2cccc(Cl)c2)cc1 | 8 | 41* | -5 | 15 | 9 | 13
NC(=O)C1CCN(C(=O)c2ccc(Cl)c(S(=O)(=O)N3CCCCCC3)c2)CC1 | 0 | -7 | 1 | -21 | 0 | 7
C=C1/C=C(\C)[C@](C)(O)C[C@H](O)CC(=O)[C@H](O)[C@@H](O)[C@H](C)C[C@H](C)OC(=O)/C(C)=C/CC/C=C/[C@@H]2O[C@H]2C[C@H](C)C1 | 0 | -21 | -7 | -12 | 0 | 10
O=C(NCC1CCCO1)c1ccc([N+](=O)[O-])s1 (centres undefined) | 2 | 5 | 2 | -9 | 1 | 70*
COc1ccc(S(=O)(=O)N2CCCC(C(=O)Nc3cccnc3)C2)cc1Cl (centres undefined) | 10 | -7 | -11 | -8 | 13 | 14
CC(NC(=O)c1ccccc1)c1nnc(SCC(=O)Nc2nnc(C3CC3)s2)n1C (centres undefined) | 0 | -23 | -5 | -4 | 1 | 4
COc1ccc(-c2csc(NC(=O)c3ccccc3C(=O)O)n2)cc1 | 0 | 3 | -7 | -2 | -1 | 14
O=Cc1c(Cl)nc2ccccn12 | 1 | -4 | -2 | -12 | 1 | 14
CCn1c(SCC(=O)Nc2ccc(C)cc2)nnc1-c1cnccn1 | 2 | -5 | 4 | -5 | -1 | -2
CC(C)Cn1c(SCC(=O)Nc2cccnc2Cl)nnc1-c1ccco1 | 1 | -15 | 5 | -34 | 0 | 5
CCC(C)(C)C1CCc2[nH]nc(C(=O)NCCNC(=O)OC(C)(C)C)c2C1 (centres undefined) | 0 | -29 | -1 | -31 | 0 | 7
O=[N+]([O-])c1ccc(Sc2ccccc2)nc1 | -1 | -3 | -7 | -2 | -3 | 43
COc1cccc(CN(C)C(=O)c2cc(COc3ccc4ncccc4c3)on2)c1 | 10 | 66* | -14 | 41 | 16 | 40
CCCCCCN(C(=O)CCCN1C(=O)NC(c2ccc([N+](=O)[O-])cc2)C(C(=O)OCc2ccccc2)=C1C)C(C)C(=O)NCCCC (centres undefined) | / | -15 | / | 3 | / | 13
CCN(CC)C(=O)c1oc2ccc(S(=O)(=O)N3CC(C)CC(C)C3)cc2c1C (centres undefined) | 5 | 41* | -11 | 33 | -1 | 60
C=CCNC(=O)c1ccc(Sc2ccccc2)c([N+](=O)[O-])c1 | -1 | -25 | -11 | -26 | -2 | 36
Cc1nc2ccccc2c2oc(C(=O)N3CCc4ccccc4C3)cc12 | 4 | -11 | -11 | -12 | 4 | 35*
O=S(=O)(c1c(F)cccc1F)C1CCN(S(=O)(=O)c2ccc3c(c2)OCCO3)CC1 | 1 | -8 | -9 | -11 | 1 | 6
CN1Cc2c(N3CCOCC3)nc3sc(C#N)c(N)c3c2CC1(C)C | 3 | -29 | -4 | -19 | 3 | 6
CCCCOc1ccc(-c2nnn(CC(=O)Nc3ncc(CC(=O)OCC)s3)n2)cc1 | 27* | -10 | -19 | -15 | 33* | 23
Cc1ccc(S(=O)(=O)N2CCN(C(=O)c3sccc3-c3ccccc3)CC2)cc1 | 1 | -13 | -7 | -17 | 0 | 24
COc1cccc(C=Nc2ccc(N3CCOCC3)cc2)c1O | -1 | -14 | -19 | -32 | 1 | 4
COc1ccc(N(CC(=O)NCc2cccs2)S(=O)(=O)c2ccc(F)cc2)cc1 | 0 | -20 | -8 | -14 | -2 | 5
SMILES | V1aR counter | CHO parental Ca | OXTR potentiate | OX1R antag-1 | OXTR agonist | OX1R antag-2
C/C(=N\NC(=O)c1nnn(-c2nonc2N)c1CN(C)c1ccccc1)c1cccc(O)c1 | 1 | -10 | -11 | 9 | 3 | 49*
CCOC(=O)/C(C#N)=C/Nc1ccccc1OC(F)(F)F | -2 | 45* | -2 | -37 | -3 | 11
Cc1ccc(C(=O)Oc2cc(N)n(S(=O)(=O)c3ccc(F)cc3)n2)cc1 | -2 | -28 | -7 | -35 | -2 | 34
O=C(COC(=O)c1ccc2c(c1Cl)C(=O)c1ccccc1C2=O)NC1CC1 | 5 | -21 | -18 | -24 | 2 | 61*
CC(=O)c1ccc(NC(=S)NC(NC(=O)c2ccco2)C(Cl)(Cl)Cl)cc1 (centres undefined) | 38* | -12 | -24 | 15 | 61* | 52
CC(=O)c1c(C)[nH]c(C(=O)NCc2ccco2)c1C | 1 | -8 | -4 | -10 | 0 | 8
COc1cc(Cl)c(C)cc1NC(=O)CSc1nnc(-c2ccccn2)n1Cc1ccco1 | -1 | -23 | 2 | -27 | -1 | 13
CCCCCCC(=O)N1CCC(c2nc3c(nnn3Cc3ccccc3Cl)c(=O)[nH]2)CC1 | -1 | -28 | -2 | -39 | -2 | 3
Cc1nn(C)c(Nc2ccc(Br)cc2)c1Br | 6 | 71* | -31 | 40* | 5 | 50
O=C(CCl)N1CCN(S(=O)(=O)Cc2ccccc2)CC1 | 1 | -8 | -7 | -7 | 1 | 2
CCN(CC(=O)Nc1ccc(N2CCOCC2)cc1)C(=O)Cc1ccccc1 | 0 | 6 | -8 | -12 | 2 | 10
O=C1c2cc(CO)cc(O)c2C(=O)c2c(O[C@@H]3OC(CO)[C@@H](O)[C@@H](O)[C@@H]3O)cccc21 (some centres undefined) | 0 | -6 | 3 | -10 | 1 | 73*
COc1cc(C(=O)NCCCN(C)C)ccc1OCC(=O)Nc1cccc(C(F)(F)F)c1 | 1 | 4 | -13 | -1 | 0 | 10
CCOC(=O)c1c(C)[nH]c2c1cc(O)c1ccccc12 | -1 | 2 | -5 | -8 | -2 | 43*
CC1(C)CC(=O)C2=C(C1)N=C1c3ccccc3C(=O)C1C2c1ccc(Cl)cc1 (centres undefined) | 6 | -18 | -21 | 19 | 3 | 96*
Cc1ncc(CN2CCCC(C(=O)Nc3ccc(-c4cccc(F)c4)cc3)C2)n1C (centres undefined) | 6 | -6 | -2 | -16 | 3 | 16
Cc1ccc(NC2CCCN(C(=O)C3CCCC3)C2)cc1C (centres undefined) | -1 | -14 | -7 | -15 | -1 | 32
